Experimental data reported in PMC3589821 (Biochemistry, 2013).
Numbering of substitutions follows the chain as printed.

What was measured:
Ath α-DOX [1] = target: T1, Ath α-DOX (Arabidopsis thaliana, UniProt Q9SGH6, H318Q); assay: oxygen electrode, oxygenase activity; assay type: biochemical; conditions: co-substrate O2
T1 sequence (Q9SGH6 1-639 H318Q): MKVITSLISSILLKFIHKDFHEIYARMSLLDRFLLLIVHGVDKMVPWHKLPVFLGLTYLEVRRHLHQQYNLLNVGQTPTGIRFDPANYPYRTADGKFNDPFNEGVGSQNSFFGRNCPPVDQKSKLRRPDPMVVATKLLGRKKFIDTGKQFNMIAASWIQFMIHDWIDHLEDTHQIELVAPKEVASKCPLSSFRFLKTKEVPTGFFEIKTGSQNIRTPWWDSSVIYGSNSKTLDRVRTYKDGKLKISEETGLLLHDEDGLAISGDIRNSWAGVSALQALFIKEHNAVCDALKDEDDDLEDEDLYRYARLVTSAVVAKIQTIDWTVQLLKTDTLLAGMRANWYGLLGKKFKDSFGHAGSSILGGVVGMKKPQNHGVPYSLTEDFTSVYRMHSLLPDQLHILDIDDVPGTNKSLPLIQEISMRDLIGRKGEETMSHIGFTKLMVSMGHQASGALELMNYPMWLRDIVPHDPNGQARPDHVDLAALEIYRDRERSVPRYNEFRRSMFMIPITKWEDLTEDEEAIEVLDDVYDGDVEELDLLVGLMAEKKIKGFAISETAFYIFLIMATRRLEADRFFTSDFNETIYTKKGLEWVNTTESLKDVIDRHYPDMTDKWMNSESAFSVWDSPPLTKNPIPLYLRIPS

Ath α-DOX [2] = target: T2, Ath α-DOX (Arabidopsis thaliana, UniProt Q9SGH6); assay: oxygen electrode, oxygenase activity; assay type: biochemical; conditions: co-substrate O2
T2 sequence (Q9SGH6 1-639): T1 sequence (Q9SGH6 1-639 H318Q) with Q318H
How it was run: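 Codon-optimized Ath α-DOX (wild type or point mutants) was expressed in E. coli M15 with 1mM IPTG and 250μM δ-aminolevulinic acid at 23°C for 16 h. It was solubilized in 0.7% C10M, purified by IMAC and size exclusion, and dialyzed a week in 20mM TRIS pH 8.0, 150mM NaCl, 0.2% C10M to remove imidazole. O2 consumption was followed by oxygen electrode with αLA, LA or OA substrates. KM values came from triplicate measurements.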

Ath α-DOX [3] = target: T2, Ath α-DOX; assay: X-ray crystal structure, […] Å; assay type: binding; conditions: iron liganded to His-389; water as sixth ligand; pH 8.0
Ath α-DOX [4] = target: T2, Ath α-DOX; assay: oxygen electrode, oxygenase activity; assay type: biochemical; conditions: 1 mM imidazole, 60 min preincubation

Km (Ath α-DOX [2]) [µM]	Compound	further results
15 ± 1.9	CCCCCCCC/C=C\CCCCCCCC(=O)O [OA, oleic acid]	
	C=CC1=C(C)C2=Cc3c(C=C)c(C)c4[n]3[Fe+][n]3c(c(C)c(CCC(=O)O)c3=CC3=NC(=C4)C(C)=C3CCC(=O)O)=CC1=N2 [heme]	X-ray crystal structure, 1.70 Å (Ath α-DOX [3]): The heme is liganded to the side chain of His-389
	c1c[nH]cn1 [imidazole]	% reduction in activity at 1 mM (Ath α-DOX [4]): 50%
36 ± 3.2	CC/C=C\C/C=C\C/C=C\CCCCCCCC(=O)O [αLA, α-linolenic acid]	

Compound	Km (Ath α-DOX [2]) [µM]	further results
CCCCC/C=C\C/C=C\CCCCCCCC(=O)O [LA, linoleic acid]	23 ± 2	Km (Ath α-DOX [1]): 18.2 ± 2.4 µM
